Assay [1] addresses T1, lipopolysaccharide-responsive beige-like anchor protein (LRBA) (Homo sapiens, UniProt P50851). The assay is described as follows: ITC with purified LRBA PH domain. The assay is classed as binding.
Target sequence in this assay (P50851 2073-2489 limits assumed): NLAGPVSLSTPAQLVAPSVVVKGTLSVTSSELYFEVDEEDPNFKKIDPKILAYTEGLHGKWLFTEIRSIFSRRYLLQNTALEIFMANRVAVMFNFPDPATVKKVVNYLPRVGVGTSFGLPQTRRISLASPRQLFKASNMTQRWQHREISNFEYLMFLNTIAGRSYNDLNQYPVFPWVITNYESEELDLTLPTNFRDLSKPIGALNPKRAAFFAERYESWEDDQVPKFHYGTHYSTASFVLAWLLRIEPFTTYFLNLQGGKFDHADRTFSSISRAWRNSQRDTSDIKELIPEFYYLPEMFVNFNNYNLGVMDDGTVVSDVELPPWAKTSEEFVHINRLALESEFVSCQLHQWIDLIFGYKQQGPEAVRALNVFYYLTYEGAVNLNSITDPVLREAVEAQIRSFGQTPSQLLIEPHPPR
Assay [2] deals with T1, lipopolysaccharide-responsive beige-like anchor protein (LRBA). Description: Nluc complementation with purified LRBA PH. The assay is classed as cell-based. In outline:
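HEK293T cells were transfected with three plasmids and treated with test compound in DMEM assay medium at 250.00, 100.00, 33.30, 10.00, 3.33, 1.00, 0.33, 0.10, 0.03 and 0.01 μM. Inhibition of the CTLA4–LRBA interaction was read as the Nluc/Firefly luciferase ratio by dual-luciferase assay. In the cell-free format, Flag-purified Sm-LRBA PH was preincubated with compound for 2 h at 25 °C. Myc-purified CTLA4 CT-Lg was then added for 18 h at 25 °C.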
Target sequence in this assay (P50851 2073-2489): as the sequence (P50851 2073-2489 limits assumed) above
Target sequence in this assay (P16410 36-223, further chain): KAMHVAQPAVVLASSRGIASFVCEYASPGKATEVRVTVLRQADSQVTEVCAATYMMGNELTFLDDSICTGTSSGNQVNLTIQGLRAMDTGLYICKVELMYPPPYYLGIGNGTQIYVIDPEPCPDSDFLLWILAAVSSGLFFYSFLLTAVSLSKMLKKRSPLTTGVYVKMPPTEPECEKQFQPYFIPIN

In assay [1], `c1ccc2ncc(-c3ccnc(N4CCNCC4)n3)cc2c1` [LC427, 3-(2-(piperazin-1-yl)pyrimidin-4-yl) quinoline] came in with a Kd of 19.6 µM.
On to `NCC1CCN(c2nccc(-c3ccc4ccccc4c3)n2)CC1` [WAY-262611], for which, in assay [2], it took 0.34 µM to reach half-maximal inhibition (IC50). This lies in the sub-micromolar range.

The values above are taken from article PMC12815959 (Nature Communications, 2025).
